HIF act: HIF pathway transcriptional activators, primary screen, cell-based, U2OS HRE-luciferase, luminescence; U2OS HRE-luciferase reporter; normalized: DMSO 0%, desferrioxamine 100%; activation, % at 7.5 µM (by protocol); 300,000 tested, 0.32% active;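 active = mean activation of at least 10% of the iron chelator positive control signal, with at least half of replicates also reaching 10%; inconclusive = mean and replicate majority disagree about reaching 10%; inactive = mean and most replicates under 10%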
CSC inhib: cancer stem cell viability inhibitors, primary screen, luminescence | 300,000 tested, 1.1% active | AID 2717, 2010 | inhibition, % at 7.5 µM | cancer stem cell-like cells viability; in the data active = inhibition above about 75%; inconclusive = no clear call, values can overlap the other calls; tested in HMLE shEcad cells
T cruzi inh: inhibitors of intracellular T. cruzi growth, primary screen, luminescence, NIH3T3 host cells; T. cruzi beta-gal in NIH3T3, 90 h; inhibition, % (test concentration not listed); 300,000 tested, 1.4% active; AID 1885, 2009;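 active = mean inhibition across valid replicates above about 55%, limit read from the data; inconclusive = mean below that limit but half or more replicates reach it; inactive = mean below it, under half of replicates reach it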;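 also: signal also drops with host cell toxicity which is not excluded here; 0% = plate median of DMSO wells and 100% = zero luminescence signal; higher percent means less beta-gal luminescence so fewer parasites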
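Assay system: NIH/3T3 fibroblasts plus reporter T. cruzi. Amount: NIH/3T3 cells, 5,000 per well. Buffer or medium: DMEM, 2% fetal bovine serum. Doses: compound pinned at 50 nL/well, DMSO. Schedule: ≥90 h infection period, 3 h prior cell attachment. Signal: luminescent β-galactosidase signal after 60 min lysis. Read-out: parasite load inhibition, %.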
SKKanGAS inh: S. pyogenes SKKanGAS growth inhibitors in kanamycin, primary screen, streptokinase expression inhibitor project, SKKanGAS strain, BacTiter-Glo luminescence; 6 h; inhibition, % at 7.5 µM; 300,000 tested, 1.3% active; AID 1662, 2009;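 active = mean replicate score, as percent of positive control median, at least 50; inconclusive = mean below 50 but one replicate at or above 50; inactive = mean and every replicate below 50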;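 also: strain carries kanamycin resistance gene driven by streptokinase promoter and grows in 40 µg/ml kanamycin; loss of luminescence reflects streptokinase promoter inhibition or plain growth inhibition; 0% = median of DMSO wells and 100% = positive control at its reference dose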
Beta apoptosis: inhibitors of cytokine-induced beta cell apoptosis, primary screen, luminescence | protection from apoptosis, % (concentration not given with the values) | INS-1E cytokine-induced death, ATP luminescence, 48 h; percent of positive-control rescue, neutral wells zero | 300,000 tested, 0.8% active;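 active = Every replicate reaches about 75%, or at least half do and their mean reaches it too, limit read from the data; inconclusive = At least half of replicates reach the limit but their mean does not; inactive = Under half of replicates reach the limit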;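 also: 0% = cytokine-treated negative control wells and 100% = positive control rescue; higher means more ATP so stronger rescue from cytokine killing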
PfHsp90 set2: growth inhibition of PfHsp90-expressing yeast, primary screen, antimalarial PfHsp90 inhibitor project, S. cerevisiae, BacTiter-Glo luminescence, single point, set 2; BacTiter-Glo ATP, 48 h; yeast lacking PDR1 and PDR3 efflux regulators; inhibition, % at 9.4 µM; 310,000 tested, 0.32% active; AID 504621, 2011;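 active = every replicate shows inhibition above about 80%, whatever the replicate mean, limit read from the data; inconclusive = mean inhibition reaches the set limit but some replicate falls short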;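 also: 0% = DMSO neutral controls and 100% = 20 µM radicicol positive controls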
Starred values were filed as active, the others as inactive; ? = inconclusive; nt = not tested or not shown. Only some compounds are listed: those with a hit (about 3.6% of all), similar ones and a draw of the others.

SMILES	HIF act	CSC inhib	T cruzi inh	SKKanGAS inh	Beta apoptosis	PfHsp90 set2
COc1ccc2c(c1)c(/C=N/Nc1nc3ccccc3[nH]1)c(C)n2C	1	45	50	71*	117*	14
Cc1snc(S(=O)(=O)/C(C#N)=N/Nc2ccc(C(F)(F)F)cc2)c1C#N	1	89*	-7	21	-2	6
CCN(CC)S(=O)(=O)c1cccc(C(=O)NC(C(=O)NNC(=O)c2ccccc2F)C(C)C)c1 (stereo not drawn)	nt	nt	nt	nt	nt	-25
COc1cc2c(cc1OC)CN(C(=O)c1cc(S(=O)(=O)N3CCOCC3)ccc1C)CC2	0	14	3	-11	-4	nt
O=c1c2ccccc2nc(COc2ccccc2)n1/N=C/c1ccc(O)cc1O	61*	67	57*	12	87*	-4
CCOC(=O)/C(C(N)=NCC(C)C)=C(/O)c1ccccc1	-1	17	-3	2	nt	1
O=C(CSc1nnc(Cn2nnc3ccccc32)o1)N(Cc1ccc(F)cc1)c1ccccc1	0	40	13	4	109*	5
O=C(O)c1cccnc1C(=O)c1ccccc1	0	6	-28	-3	-8	2
O=C(NCCCN1CCOCC1)c1ccc(CSc2ccc(Cl)cc2)cc1	0	76*	31	0	-1	14
O=C(Nc1ccc(Cl)c(Cl)c1)N1CCSC1c1ccco1 (stereo not drawn)	-1	40	-2	4	103*	-37
CCCc1ccc(-c2cc(N)n[nH]2)cc1	0	6	5	113*	-19	9
O=C(CN1C(=O)COc2ccccc21)N(Cc1cccnc1)Cc1ccccc1F	0	-14	76*	0	1	10
O=c1[nH]c(/C(Cl)=C/c2cc(Cl)ccc2O)nc2cc(Cl)ccc12	0	101*	-11	26	-4	0
COc1ccc(-c2c3c(cc4ncn(Cc5ccccc5)c24)COC3=O)cc1	nt	-13	nt	nt	17	-16
Cn1c(N/N=C/c2cc3ccccc3nc2Cl)nc2ccccc21	22*	28	34	6	41	51
CCc1ccc(CCC(=O)Nc2ncc(Cc3ccccc3Cl)s2)o1	-25	82*	-7	-13	10	12
COc1cc(/C=C/c2ccc3cccc(O)c3n2)cc(OC)c1OC	4	44	45	96*	33	-10
COc1ccc(CC(=O)Nc2ccncc2Cl)cc1	0	8	-59	1	102*	-10
Cc1ccc(C)c(N2CCN(C(=O)CN3C(=S)NC(C)(C)CC3C)CC2)c1 (stereo not drawn)	0	-4	-5	1	2	14
CCN(CC)S(=O)(=O)c1cccc(-c2nnc(SCCCC(=O)c3ccc(F)cc3)o2)c1	-1	-3	60*	13	17	nt
COc1ccccc1NC(=O)c1ccc(NC(=O)c2cc3c(s2)CCC3)cc1	0	-9	21	73*	10	9
COC(=O)c1ccc(NC(=O)Nc2ccc([N+](=O)[O-])cc2)cc1	-34	12	30	51*	13	0
COc1cccc(Nc2nc(-c3cccc(N4C(=O)c5ccccc5C4=O)c3)cs2)c1	1	30	-9	13	-5	-1
CCN(c1ccccc1)S(=O)(=O)c1ccc(C(=O)NC2CCN(Cc3ccccc3)CC2)cc1	nt	32	nt	nt	84*	15
CCOc1ccccc1N=C1SC(CC(=O)Nc2ccc(OC)cc2OC)C(=O)N1CCC1=CCCCC1 (stereo not drawn)	0	14	58*	12	76*	4
SMILES	HIF act	CSC inhib	T cruzi inh	SKKanGAS inh	Beta apoptosis	PfHsp90 set2
O=C(Nc1ccc(-c2nc3ccccc3o2)cc1)c1ccc(N2CCOCC2)c([N+](=O)[O-])c1	0	7	57*	34	99*	-3
O=C(CCC(=O)N1CCN(S(=O)(=O)c2ccc([N+](=O)[O-])cc2)CC1)N1CCOCC1	nt	-3	nt	nt	-5	12
CCCCN(CC)S(=O)(=O)c1ccc(C(=O)N(CCCN(C)C)c2nc3cc(C)cc(C)c3s2)cc1	1	99*	67*	-2	43	-6
CCOC(=O)CNC(=O)N1CCCC(N(C)CCc2ccccc2)C1 (stereo not drawn)	-54	2	-1	-2	nt	-17
CC(=O)Nc1ccc(S(=O)(=O)N(C)c2ccc(OCCOc3cccc(C)c3)cc2)cc1	nt	-2	nt	nt	4	-30
O=C(Nc1ccc(Cl)cc1)Nc1cc([N+](=O)[O-])ccc1F	0	43	35	-5	29	12
O=c1oc(-c2ccccc2)c(-c2ccccc2)c2ccccc12	nt	nt	nt	nt	nt	0
O=C(CSc1nc(-c2ccc(F)cc2)nc2ccc(F)cc12)Nc1cccc(C(=O)O)c1	0	-2	1	68*	0	4
O=[N+]([O-])c1ccc(OCc2n[nH]c(=S)n2-c2ccccc2)cc1	1	-5	-4	0	3	2
COc1ccc(-c2nnc(NC(=O)c3cc(Cl)ccc3Cl)o2)cc1	0	22	8	86*	7	-28
Cc1c(C(=O)N/N=C/c2c(O)ccc3ccccc23)nnn1-c1nonc1N	8	nt	27	?	86*	-64
COc1ccc2c(c1)OC[C@H]1[C@H]2N2C(=O)c3cc(F)ccc3NC(=O)[C@@]2(C)[C@H]1c1ccccc1	nt	41	nt	nt	16	-11
O=C(CN1CCCC1)Nc1ccccc1Sc1ccccc1	-1	-11	6	8	-7	-8
O=C(NC12CC3CC(CC(C3)C1)C2)c1ccc(-c2cccc(Cl)c2)o1	3	95*	44	9	16	30
CC1(NC(=O)CC(c2ccccc2)(c2ccccc2)c2ccccc2)CCN(CCCc2ccccc2)C1=O (stereo not drawn)	nt	100*	nt	nt	31	22
CCOC(=O)c1sc(NC(=O)CSC(=S)N2CCN(C)CC2)nc1C	0	2	2	17	-7	1
CCOC(=O)C1=C(C(=O)OCC)c2ccc(OC)c(OC)c2C1	nt	nt	nt	nt	nt	-7
CC(=O)Nc1ccc(S(=O)(=O)N2CCSC2c2ccco2)cc1 (stereo not drawn)	0	0	-18	-4	0	nt
COC(=O)NC(=S)Nc1ccc(Oc2ccc(Cl)cc2Cl)c(Cl)c1	0	nt	62*	18	3	-18

From PubChem
